The nature of data set [1]: Metabolic stability in rat liver microsomes assessed as parent compound remaining at 5 uM after 1 hr. Conditions: read-out: Stability. The data set is classed as ADME, Microsome. The procedure, abridged:
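Compound (5 μM) was incubated with rat liver microsomes ([…]) for 1 h. Percent of compound remaining was reported.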
(In general: Liver microsomes are a subcellular fraction often used to study metabolism.)

Data set [2] can be described thus: Solubility of the compound in FeSSIF. The format is physicochemical.
The target in data set [3] is T1, Glucose-dependent insulinotropic receptor (Homo sapiens, UniProt Q8TDV5).
T1 sequence (Q8TDV5 whole entry): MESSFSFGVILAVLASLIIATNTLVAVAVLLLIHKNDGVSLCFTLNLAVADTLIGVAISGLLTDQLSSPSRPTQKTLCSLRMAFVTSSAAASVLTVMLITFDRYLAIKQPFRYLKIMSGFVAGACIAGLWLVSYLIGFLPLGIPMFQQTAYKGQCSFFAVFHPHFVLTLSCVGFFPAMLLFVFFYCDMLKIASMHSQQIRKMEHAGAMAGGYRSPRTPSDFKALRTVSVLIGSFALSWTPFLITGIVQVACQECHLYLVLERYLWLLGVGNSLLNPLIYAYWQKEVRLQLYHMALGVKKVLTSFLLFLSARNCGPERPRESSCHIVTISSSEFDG
The data set can be described thus: Agonist activity at human GPR119 expressed in HEK293 cells assessed as intracellular cAMP accumulation after 30 mins by HTRF assay. The format is functional, cell-based. The procedure, abridged: (§1)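 Anti-cAMP cryptate in lysis buffer was then added for 3 h at room temperature in the dark, and cAMP was read by HTRF. EC50 is the concentration giving 50% of the maximal OEA response; intrinsic activity is expressed as % of OEA (100%).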
(In general: Cyclic AMP is a second messenger, typically raised through Gs and lowered through Gi signalling.)

The nature of data set [4]: Metabolic stability in human liver microsomes assessed as parent compound remaining at 5 uM after 1 hr. The data set is classed as ADME, Microsome. The conditions noted are these: read-out: Stability. Summed up:
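Compound (5 μM) was incubated with human liver microsomes ([…]) for 1 h. Percent of compound remaining was reported.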

Data set [5] in a line: Solubility of the compound in Japanese pharmacopoeia first fluid at pH 1.2. The data set is classed as physicochemical. Summed up:
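Solubility was measured in Japanese Pharmacopoeia 1st fluid for dissolution testing, adjusted to pH 1.2.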

Data set [6] concerns the target T2, Glucose-dependent insulinotropic receptor (Homo sapiens) (UniProt Q8TDV5).
T2 sequence (whole entry): T1 sequence (Q8TDV5 whole entry)
The experiment in a line: Intrinsic activity at human GPR119 expressed in HEK293 cells assessed as intracellular cAMP accumulation after 30 mins by HTRF assay relative to oleoylethanolamide. The format is functional, cell-based. The procedure, abridged: as §1

In brackets after ≈: the same amount, converted by molar mass. Bounds are passed on as bounds.

A word on the solubility: it is how much of the substance goes into solution per volume. Low values mean a poorly soluble substance, high ones a readily soluble substance. By EC50 is commonly meant the concentration that produces a half-maximal response. For the molecule `Cc1c(Nc2ccc(S(C)(=O)=O)cc2F)ncnc1N(C)[C@H]1CC[C@]2(CC1)COC(C)(C)C2`, the remaining at 1 h, 5 µM in data set [1] was 93%; in data set [4] it was 91%. The solubility in data set [2] is 49.8 µM (≈ 23.7 µg/mL); in data set [5], more than 475 µM. Moreover, in data set [3], the half-maximal effective concentration (EC50) turned out to be 45 nM. In addition, the Intrinsic activity in data set [6] came to 128%.
In the case of `Cc1c(Oc2ccc(S(C)(=O)=O)cc2F)ncnc1O[C@H]1CC[C@]2(CC1)COC(C)(C)C2`, the solubility was 33.4 µM (≈ 15.5 µg/mL) in data set [2] and less than 0.5 µM in data set [5]. In addition, in data set [3], the concentration for a half-maximal effect (EC50) amounted to 59 nM. In addition, the Intrinsic activity in data set [6] stood at 62%.
For the molecule `Cc1c(Nc2ccc(C(=O)N(C)C)cc2F)ncnc1O[C@H]1CC[C@]2(CC1)COC(C)(C)C2`, the remaining at 1 h, 5 µM in data set [1] was determined as 44%; in data set [4], 77%. The solubility in data set [2] worked out at 65.2 µM (≈ 29.8 µg/mL); in data set [5] it was 128 µM (≈ 58.7 µg/mL). Also, the EC50 in data set [3] came out at 33 nM. The Intrinsic activity in data set [6] worked out at 101%.
For `CC(O[C@H]1CC[C@]2(CC1)COC(C)(C)C2)c1nc(-c2ccc(S(C)(=O)=O)c(F)c2)no1` (some centres undefined), the EC50 in data set [3] was found to be 89 nM. For the same molecule, the Intrinsic activity in data set [6] was found to be 109%.
As for `Cc1c(O[C@H]2CC[C@]3(CC2)COC(C)(C)C3)ncnc1N1CCc2cc(S(C)(=O)=O)ccc21`, the solubility in data set [2] came to 25.5 µM (≈ 12 µg/mL); in data set [5], 2.8 µM (≈ 1.32 µg/mL). Further, the EC50 in data set [3] is more than 1000 nM. In addition, in data set [6], the Intrinsic activity stood at 38%.
`CN(c1ncnc2c1CCN2c1ccc(S(C)(=O)=O)cc1F)[C@H]1CC[C@]2(CC1)COC(C)(C)C2`: the remaining at 1 h, 5 µM in data set [1] came to 94%; in data set [4], 99%. For the same molecule, the solubility was 75.3 µM (≈ 36.8 µg/mL) in data set [2] and more than 475 µM in data set [5]. For the same molecule, in data set [3], the EC50 amounted to 39 nM. Moreover, the Intrinsic activity in data set [6] worked out at 118%.
Take `CC(C)c1c(Nc2ccc(S(C)(=O)=O)cc2F)ncnc1O[C@H]1CC[C@]2(CC1)COC(C)(C)C2`: the figures for the solubility in data set [2] and in data set [5] were 4.3 µM (≈ 2.11 µg/mL) and 0.7 µM (≈ 0.344 µg/mL), respectively. In addition, in data set [3], the EC50 was determined as 98 nM. Besides, the Intrinsic activity in data set [6] is 61%.
For `CC1(C)C[C@]2(CC[C@H](c3nc(COc4ccc(-n5cnnn5)cc4)cs3)CC2)CO1`, in data set [3], the EC50 amounted to 85 nM. Further, the Intrinsic activity in data set [6] is 79%.
Regarding `CCc1c(Nc2ccc(S(C)(=O)=O)cc2F)ncnc1O[C@H]1CC[C@]2(CC1)COC(C)(C)C2`, the results for the solubility in data set [2] and in data set [5] were 67.5 µM (≈ 32.2 µg/mL) and 4.6 µM (≈ 2.2 µg/mL), respectively. For the same molecule, in data set [3], the EC50 is 42 nM. Also, the Intrinsic activity in data set [6] stood at 82%.
Regarding `CN(c1cc(N2CCc3cc(S(C)(=O)=O)ccc32)ncn1)[C@H]1CC[C@]2(CC1)COC(C)(C)C2`, the remaining at 1 h, 5 µM in data set [1] was 80%; in data set [4] it was 89%. In addition, the solubility in data set [2] was determined as 24.3 µM (≈ 11.4 µg/mL); in data set [5], 418 µM (≈ 197 µg/mL). For the same molecule, the concentration giving a half-maximal response (EC50) in data set [3] stood at 16 nM. The Intrinsic activity in data set [6] is 108%.
As to `Cc1c(Nc2ccc(S(C)(=O)=O)cc2)ncnc1O[C@H]1CC[C@]2(CC1)COC(C)(C)C2`, the solubility was 8.6 µM (≈ 3.83 µg/mL) in data set [2] and 4.4 µM (≈ 1.96 µg/mL) in data set [5]. Also, in data set [3], the EC50 was 139 nM. Further, the Intrinsic activity in data set [6] is 92%.
For the molecule `Cc1c(Nc2ccc(S(C)(=O)=O)cc2F)ncnc1O[C@H]1CC[C@]2(CC1)COC(C)(C)C2`, the solubility amounted to 15.8 µM (≈ 7.32 µg/mL) in data set [2] and 5.3 µM (≈ 2.46 µg/mL) in data set [5]. For the same molecule, the concentration giving a half-maximal response (EC50) in data set [3] was determined as 13 nM. In addition, the Intrinsic activity in data set [6] came to 91%.
The like results for `CC1(C)C[C@]2(CC[C@H](Oc3ncnc4c3CCN4c3ccc(S(C)(=O)=O)cc3F)CC2)CO1` were, in that order, 15.2 µM (≈ 7.23 µg/mL), 18.9 µM (≈ 8.99 µg/mL), 5 nM and 90%.
With `Cc1c(O[C@H]2CC[C@]3(CC2)COC(C)(C)C3)ncnc1N(C)c1ccc(S(C)(=O)=O)cc1F`, the results for the solubility in data set [2] and in data set [5] were 42.5 µM (≈ 20.3 µg/mL) and 13 µM (≈ 6.21 µg/mL), respectively. Besides, in data set [3], the EC50 was more than 1000 nM. Moreover, the Intrinsic activity in data set [6] amounted to 17%.
With `CC1(C)C[C@]2(CC[C@H](Oc3cc(N4CCc5cc(S(C)(=O)=O)ccc54)ncn3)CC2)CO1`, the results for the solubility in data set [2] and in data set [5] were 19.8 µM (≈ 9.06 µg/mL) and 7 µM (≈ 3.2 µg/mL), respectively. Further, in data set [3], the EC50 is 15 nM. In data set [6], the Intrinsic activity worked out at 87%.

These data come from ChEMBL document CHEMBL4330099, “Lead generation and optimization of novel GPR119 agonists with a spirocyclic cyclohexane structure” (Bioorg Med Chem Lett, 2019).
